Test results: ChEMBL document CHEMBL4406821, “Novel dual inhibitors targeting CDK4 and VEGFR2 synergistically suppressed cancer progression and angiogenesis” (Eur J Med Chem, 2019)
One block for each compound: values may come before it. Calls of active or inactive are those of the source. The rule behind the calls is not given here.

Key:
[1] = biological target: Vascular endothelial growth factor receptor 2 (Homo sapiens, UniProt P35968); conditions: HUVEC, 40 nM
T47D = assay: Induction of cell cycle arrest in human T47D cells assessed as accumulation in G2/M phase at 20 to 40 nM incubated for 36 hrs by propidium iodide staining based flow cytometry; assay type: functional
Summary of the method: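 Cells were treated with graded concentrations for 36 h, then fixed overnight in 70% ice-cold ethanol at 4°C and resuspended in PBS. Staining used 50 µg/ml PI plus 5 µg/ml RNase at 37°C for 30 min. DNA content was analysed by FACS to give G0/G1, S and G2/M fractions.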

HeLa = assay: Induction of apoptosis in human HeLa cells assessed as decrease in Rb phosphorylation incubated for 48 hrs by Western blot analysis; assay type: functional, cell-based
Summary of the method: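 Cells were treated for 48 h, washed three times with PBS, and lysed in RIPA buffer. Immunoblots used anti-Rb, anti-phospho-Rb, anti-Ki67 and anti-Bcl-2 (each 1:1000), with β-actin as loading control.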

[2] = AUC (0 to t) in Sprague-Dawley rat at 10 mg/kg, po by HPLC-MS analysis; assay type: ADME, organism-based; conditions: in vivo
Summary of the method: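 Rats fitted with jugular vein catheters for serial blood sampling. Compound dissolved in saline with 5% (v/v) DMSO and given as a single 10 mg/kg dose iv or po after an overnight fast, n = 5 per group. Plasma isolated at once and measured by HPLC with tandem MS detection. Parameters derived by noncompartmental fitting.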

[3] = biological target: Cytoplasmic tyrosine-protein kinase BMX (Homo sapiens) (UniProt P51813); assay: Inhibition of recombinant full length human BMX at 1 uM using poly(Glu, Tyr) 4:1 as substrate incubated for 40 mins in presence of [gamma-33P]-ATP by scintillation counting method relative to control
Summary of the method: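 Kinase panel profiling at 1 μM performed by Eurofins KinaseProfiler; percent inhibition reported as mean of two independent experiments.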

[4] = biological target: Transient receptor potential cation channel subfamily M member 7 (Homo sapiens) (UniProt Q96QT4); assay: Inhibition of recombinant human CHAK1 (1180 to end residues) at 1 uM using myelin ba as substrate incubated for 40 mins in presence of [gamma-33P]-ATP by scintillation counting method relative to control
Summary of the method: (§1)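 Tested at a single 1 uM in an outsourced commercial kinase-profiling panel, read as percent inhibition. Each value is the mean of two independent experiments.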

[5] = biological target: RAF proto-oncogene serine/threonine-protein kinase (Homo sapiens) (UniProt P04049); assay: Inhibition of recombinant human cRaf (306 to end residues) at 1 uM using unactive MEK1 as substrate incubated for 40 mins in presence of [gamma-33P]-ATP by scintillation counting method relative to control
Sequence of RAF proto-oncogene serine/threonine-protein kinase (Homo sapiens) (P04049 whole entry): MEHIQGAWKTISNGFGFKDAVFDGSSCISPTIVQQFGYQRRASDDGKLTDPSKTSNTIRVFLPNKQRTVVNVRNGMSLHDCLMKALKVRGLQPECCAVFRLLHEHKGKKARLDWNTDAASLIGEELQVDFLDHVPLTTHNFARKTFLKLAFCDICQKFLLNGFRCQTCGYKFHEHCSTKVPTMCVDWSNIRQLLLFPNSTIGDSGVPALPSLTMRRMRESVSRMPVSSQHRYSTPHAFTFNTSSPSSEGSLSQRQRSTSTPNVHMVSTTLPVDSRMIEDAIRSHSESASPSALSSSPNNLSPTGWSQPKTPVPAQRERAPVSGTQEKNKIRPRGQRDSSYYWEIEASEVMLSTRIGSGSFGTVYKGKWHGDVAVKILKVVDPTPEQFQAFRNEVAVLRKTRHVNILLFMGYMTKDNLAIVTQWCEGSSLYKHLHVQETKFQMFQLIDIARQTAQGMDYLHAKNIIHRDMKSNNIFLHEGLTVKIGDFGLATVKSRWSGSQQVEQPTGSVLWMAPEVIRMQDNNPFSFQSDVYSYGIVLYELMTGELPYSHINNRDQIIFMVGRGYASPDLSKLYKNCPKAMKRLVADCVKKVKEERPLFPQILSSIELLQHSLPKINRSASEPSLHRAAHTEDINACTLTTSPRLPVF

[6] = biological target: Leukocyte tyrosine kinase receptor (Homo sapiens) (UniProt P29376); assay: Inhibition of recombinant human LTK (450 to end residues) at 1 uM using GEEPLYWSFPAKKK as substrate incubated for 40 mins in presence of [gamma-33P]-ATP by scintillation counting method relative to control
Sequence of Leukocyte tyrosine kinase receptor (Homo sapiens) (P29376 whole entry): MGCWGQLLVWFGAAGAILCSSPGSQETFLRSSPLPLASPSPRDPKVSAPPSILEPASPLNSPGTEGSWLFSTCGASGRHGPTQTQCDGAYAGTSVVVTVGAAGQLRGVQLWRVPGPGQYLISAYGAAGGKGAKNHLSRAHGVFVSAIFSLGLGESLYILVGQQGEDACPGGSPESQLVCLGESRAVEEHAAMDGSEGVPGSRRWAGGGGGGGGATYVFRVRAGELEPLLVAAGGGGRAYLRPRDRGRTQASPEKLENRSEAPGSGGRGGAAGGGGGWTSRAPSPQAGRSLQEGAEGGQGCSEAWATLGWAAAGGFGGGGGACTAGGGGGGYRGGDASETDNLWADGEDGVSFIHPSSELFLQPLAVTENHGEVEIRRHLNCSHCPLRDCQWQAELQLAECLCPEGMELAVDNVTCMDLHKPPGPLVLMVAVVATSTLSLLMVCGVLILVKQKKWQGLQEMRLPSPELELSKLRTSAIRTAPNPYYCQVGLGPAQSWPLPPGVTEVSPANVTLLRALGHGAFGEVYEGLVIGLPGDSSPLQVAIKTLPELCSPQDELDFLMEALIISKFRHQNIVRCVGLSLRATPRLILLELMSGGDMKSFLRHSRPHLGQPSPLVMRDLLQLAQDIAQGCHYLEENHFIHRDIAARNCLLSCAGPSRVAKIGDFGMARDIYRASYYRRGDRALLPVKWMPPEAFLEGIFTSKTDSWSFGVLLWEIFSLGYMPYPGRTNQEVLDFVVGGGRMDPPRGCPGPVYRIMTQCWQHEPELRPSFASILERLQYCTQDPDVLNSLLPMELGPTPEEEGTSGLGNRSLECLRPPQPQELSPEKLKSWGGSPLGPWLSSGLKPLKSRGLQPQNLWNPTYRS
Summary of the method: as §1

[7] = biological target: Tyrosine-protein kinase HCK (Homo sapiens) (UniProt P08631); assay: Inhibition of recombinant human HCK (230 to 497 residues) at 1 uM using GGMEDIYFEFMGGKKK as substrate incubated for 40 mins in presence of [gamma-33P]-ATP by scintillation counting method relative to control
[8] = biological target: Insulin receptor (Homo sapiens) (UniProt P06213); assay: Inhibition of recombinant human IR (1005 to 1310 residues) at 1 uM using KKKSPGEYVNIEFG as substrate incubated for 40 mins in presence of [gamma-33P]-ATP by scintillation counting method relative to control
Sequence of Insulin receptor (Homo sapiens) (P06213 28-758 limits assumed): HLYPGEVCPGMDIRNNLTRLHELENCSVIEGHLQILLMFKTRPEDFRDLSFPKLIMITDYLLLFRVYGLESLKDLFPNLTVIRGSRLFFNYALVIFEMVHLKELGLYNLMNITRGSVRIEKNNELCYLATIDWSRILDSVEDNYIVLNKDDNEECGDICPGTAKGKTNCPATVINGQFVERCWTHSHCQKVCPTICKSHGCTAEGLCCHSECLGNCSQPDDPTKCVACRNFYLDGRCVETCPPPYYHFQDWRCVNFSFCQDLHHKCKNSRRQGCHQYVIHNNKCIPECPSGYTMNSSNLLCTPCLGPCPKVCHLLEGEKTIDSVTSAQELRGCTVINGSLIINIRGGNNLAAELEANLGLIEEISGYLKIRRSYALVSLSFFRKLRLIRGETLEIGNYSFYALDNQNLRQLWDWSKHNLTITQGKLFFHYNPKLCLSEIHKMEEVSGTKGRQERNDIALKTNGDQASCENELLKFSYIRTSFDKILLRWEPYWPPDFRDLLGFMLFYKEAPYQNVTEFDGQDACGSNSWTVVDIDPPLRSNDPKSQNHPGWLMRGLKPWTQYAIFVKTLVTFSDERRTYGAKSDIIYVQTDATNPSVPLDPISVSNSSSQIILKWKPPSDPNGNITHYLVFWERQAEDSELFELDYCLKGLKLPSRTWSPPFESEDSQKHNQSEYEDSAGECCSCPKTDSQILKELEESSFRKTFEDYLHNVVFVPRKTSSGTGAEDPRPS
Sequence of Insulin receptor (Homo sapiens) (P06213 763-1382 limits assumed): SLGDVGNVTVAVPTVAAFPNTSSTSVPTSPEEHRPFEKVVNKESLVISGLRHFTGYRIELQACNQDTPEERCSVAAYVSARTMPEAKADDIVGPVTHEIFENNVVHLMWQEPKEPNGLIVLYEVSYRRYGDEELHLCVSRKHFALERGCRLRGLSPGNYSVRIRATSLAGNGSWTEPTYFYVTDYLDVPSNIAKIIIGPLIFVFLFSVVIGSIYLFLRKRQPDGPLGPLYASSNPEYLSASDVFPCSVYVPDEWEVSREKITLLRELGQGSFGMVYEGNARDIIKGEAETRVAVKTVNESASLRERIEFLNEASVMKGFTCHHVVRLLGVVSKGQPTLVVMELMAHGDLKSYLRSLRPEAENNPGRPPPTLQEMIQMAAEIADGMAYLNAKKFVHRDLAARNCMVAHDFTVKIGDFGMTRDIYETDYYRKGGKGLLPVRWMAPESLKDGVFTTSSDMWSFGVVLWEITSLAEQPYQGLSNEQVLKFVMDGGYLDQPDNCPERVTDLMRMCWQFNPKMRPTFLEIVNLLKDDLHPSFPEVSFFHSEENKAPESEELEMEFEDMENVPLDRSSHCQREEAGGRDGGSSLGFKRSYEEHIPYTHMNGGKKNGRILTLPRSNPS

[9] = biological target: Serine/threonine-protein kinase STK11 (Homo sapiens) (UniProt Q15831); assay: Inhibition of recombinant human full length LKB1 at 1 uM using LSNLYHQGKFLQTFCGSPLYRRR as substrate incubated for 40 mins in presence of [gamma-33P]-ATP by scintillation counting method relative to control
[10] = biological target: Serine/threonine-protein kinase Nek6 (Homo sapiens) (UniProt Q9HC98); assay: Inhibition of recombinant human NEK6 (2 to end residues) at 1 uM using FLAKSFGSPNRAYKK as substrate incubated for 40 mins in presence of [gamma-33P]-ATP by scintillation counting method relative to control
[11] = biological target: cGMP-dependent protein kinase 1 (Homo sapiens) (UniProt Q13976); assay: Inhibition of recombinant human full length PKG1alpha at 1 uM using RRRLSFAEPG as substrate incubated for 40 mins in presence of [gamma-33P]-ATP by scintillation counting method relative to control
Sequence of cGMP-dependent protein kinase 1 (Homo sapiens) (Q13976 whole entry): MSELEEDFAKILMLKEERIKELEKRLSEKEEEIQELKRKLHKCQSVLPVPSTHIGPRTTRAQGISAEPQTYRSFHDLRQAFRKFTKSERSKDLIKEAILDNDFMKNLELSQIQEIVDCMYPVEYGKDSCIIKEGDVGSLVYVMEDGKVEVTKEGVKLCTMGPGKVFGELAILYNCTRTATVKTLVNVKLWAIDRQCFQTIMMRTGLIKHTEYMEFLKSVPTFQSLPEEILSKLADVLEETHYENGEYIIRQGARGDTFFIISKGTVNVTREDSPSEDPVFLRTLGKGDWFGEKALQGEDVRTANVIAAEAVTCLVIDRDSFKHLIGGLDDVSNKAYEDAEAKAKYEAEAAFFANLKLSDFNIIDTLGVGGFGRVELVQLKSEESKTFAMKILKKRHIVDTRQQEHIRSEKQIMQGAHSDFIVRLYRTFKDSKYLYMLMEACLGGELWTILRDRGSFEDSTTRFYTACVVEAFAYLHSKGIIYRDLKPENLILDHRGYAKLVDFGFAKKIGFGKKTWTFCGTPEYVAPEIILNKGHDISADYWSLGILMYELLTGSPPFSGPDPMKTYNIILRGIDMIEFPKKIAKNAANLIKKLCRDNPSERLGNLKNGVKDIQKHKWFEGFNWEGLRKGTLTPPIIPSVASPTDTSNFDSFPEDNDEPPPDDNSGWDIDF

[12] = tested on: Proto-oncogene tyrosine-protein kinase receptor Ret (Homo sapiens), P07949 [V804L]; assay: Inhibition of recombinant human RET V804L mutant (658 to end residues) at 1 uM using KKKVSRSGLYRSPSMPENLNRPR as substrate incubated for 40 mins in presence of [gamma-33P]-ATP by scintillation counting method relative to control
Sequence of Proto-oncogene tyrosine-protein kinase receptor Ret (Homo sapiens), P07949 [V804L] (P07949 whole entry V804L): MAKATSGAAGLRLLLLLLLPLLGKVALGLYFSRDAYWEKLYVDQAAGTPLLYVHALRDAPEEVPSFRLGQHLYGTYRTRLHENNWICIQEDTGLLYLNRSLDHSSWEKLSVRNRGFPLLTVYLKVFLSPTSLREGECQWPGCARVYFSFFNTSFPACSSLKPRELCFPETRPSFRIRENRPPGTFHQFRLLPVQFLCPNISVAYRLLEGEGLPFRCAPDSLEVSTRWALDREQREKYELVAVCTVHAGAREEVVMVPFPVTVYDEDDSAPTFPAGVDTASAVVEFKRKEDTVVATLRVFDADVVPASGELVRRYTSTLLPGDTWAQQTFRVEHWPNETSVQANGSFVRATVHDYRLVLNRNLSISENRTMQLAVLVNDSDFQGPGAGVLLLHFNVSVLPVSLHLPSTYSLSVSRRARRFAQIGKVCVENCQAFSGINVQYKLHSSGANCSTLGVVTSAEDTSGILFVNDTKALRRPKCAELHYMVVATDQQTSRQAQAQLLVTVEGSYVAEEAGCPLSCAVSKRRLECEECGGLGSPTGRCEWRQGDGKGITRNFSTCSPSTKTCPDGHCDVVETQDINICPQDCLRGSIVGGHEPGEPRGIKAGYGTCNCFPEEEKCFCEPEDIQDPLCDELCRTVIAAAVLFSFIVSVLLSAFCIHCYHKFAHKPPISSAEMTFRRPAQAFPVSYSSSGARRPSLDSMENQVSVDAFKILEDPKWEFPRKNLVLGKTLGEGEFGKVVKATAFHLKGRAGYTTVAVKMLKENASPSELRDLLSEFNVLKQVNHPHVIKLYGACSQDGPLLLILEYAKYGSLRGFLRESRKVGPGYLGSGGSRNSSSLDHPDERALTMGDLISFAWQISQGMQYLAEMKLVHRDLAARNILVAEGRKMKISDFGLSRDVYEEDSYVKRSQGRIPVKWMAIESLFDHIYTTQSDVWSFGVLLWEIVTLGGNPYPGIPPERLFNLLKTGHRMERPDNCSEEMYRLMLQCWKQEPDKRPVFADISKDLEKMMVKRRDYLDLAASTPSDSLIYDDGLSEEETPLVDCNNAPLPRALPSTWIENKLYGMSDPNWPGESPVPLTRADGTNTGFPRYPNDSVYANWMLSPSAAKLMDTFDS

[13] = tested on: Proto-oncogene tyrosine-protein kinase receptor Ret (Homo sapiens), P07949 [V804M]; assay: Inhibition of recombinant human RET V804M mutant (658 to end residues) at 1 uM using KKKVSRSGLYRSPSMPENLNRPR as substrate incubated for 40 mins in presence of [gamma-33P]-ATP by scintillation counting method relative to control
Sequence of Proto-oncogene tyrosine-protein kinase receptor Ret (Homo sapiens), P07949 [V804M] (P07949 whole entry V804M): as the sequence (P07949 whole entry V804L) above, with L804M counted along it

[14] = biological target: Serine/threonine-protein kinase 32B (Homo sapiens) (UniProt Q9NY57); assay: Inhibition of recombinant human full length STK32B at 1 uM using casein as substrate incubated for 40 mins in presence of [gamma-33P]-ATP by scintillation counting method relative to control
[15] = biological target: Tyrosine-protein kinase Tec (Homo sapiens) (UniProt P42680); assay: Inhibition of activated recombinant human TEC (174 to end residues) at 1 uM using EFPIYDFLPAKKK as substrate incubated for 40 mins in presence of [gamma-33P]-ATP by scintillation counting method relative to control
[16] = biological target: Testis-specific serine/threonine-protein kinase 4 (Homo sapiens) (UniProt Q6SA08); assay: Inhibition of recombinant human full length TSSK4 at 1 uM using KKLNRTLSFAEPG as substrate incubated for 40 mins in presence of [gamma-33P]-ATP by scintillation counting method relative to control
Sequence of Testis-specific serine/threonine-protein kinase 4 (Homo sapiens) (Q6SA08 whole entry): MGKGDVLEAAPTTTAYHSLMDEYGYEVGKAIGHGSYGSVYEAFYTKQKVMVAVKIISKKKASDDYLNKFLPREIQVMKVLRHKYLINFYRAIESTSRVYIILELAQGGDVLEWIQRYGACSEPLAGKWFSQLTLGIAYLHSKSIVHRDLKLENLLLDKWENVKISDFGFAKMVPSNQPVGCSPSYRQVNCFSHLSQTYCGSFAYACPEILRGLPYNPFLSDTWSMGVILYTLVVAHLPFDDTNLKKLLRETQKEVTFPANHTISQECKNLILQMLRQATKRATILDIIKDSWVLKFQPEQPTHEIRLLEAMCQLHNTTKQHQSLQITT
Summary of the method: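 Single-point inhibition at 1 uM measured in a commercial kinase profiling panel (KinaseProfiler); each value is the mean of two independent experiments.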

[17] = biological target: Mast/stem cell growth factor receptor Kit (Homo sapiens) (UniProt P10721); assay: Inhibition of recombinant human cKIT (544 to end residues) at 1 uM using poly(Glu, Tyr) 4:1 as substrate incubated for 40 mins in presence of [gamma-33P]-ATP by scintillation counting method relative to control
Summary of the method: as §1

[18] = Toxicity in BALB/c mouse assessed as effect on blood parameter by measuring MCV at 40 mg/kg, po administered once two days for 4 times by hematology analyzer; conditions: in vivo

- inhibition [1]: Active
SMILES: COc1cc2nccc(Oc3ccc(NC(=O)C4(C(=O)Nc5ccc(F)cc5)CC4)cc3)c2cc1OC [CABOZANTINIB]

SMILES: Cc1ccc(NC(=O)C2(C(=O)Nc3ccc(Nc4ncc(F)c(-c5cc(F)c6nc(C)n(C(C)C)c6c5)n4)cc3)CC2)cc1
- Activity (T47D): Active
- Activity (HeLa): Dose-dependent effect
- AUC(0-t) [2]: 6000 ng·h/mL
- inhibition [3]: 59%
- inhibition [4]: 0%
- inhibition [5]: 31%
- inhibition [6]: 0%
- inhibition [7]: 66%
- inhibition [8]: 35%
- inhibition [9]: 12%
- inhibition [10]: 2%
- inhibition [11]: 51%
- inhibition [12]: 42%
- inhibition [13]: 27%
- inhibition [14]: 2%
- inhibition [15]: 1%
- inhibition [16]: 0%
- inhibition [17]: 17%
- Activity [18]: Non-Toxic
